Assay results from different studies.
Protocols differ between the studies behind these lines.
Sample: plasma

| SMILES | host | route | dose | setting | AUC(0-t) |
| --- | --- | --- | --- | --- | --- |
| COCCOc1cnc2ccn([C@H](C)c3nnc4c(F)cc(-c5cnn(C)c5)cn34)c(=O)c2c1 | human | oral | 100 mg | multiple doses, once daily, patients | 17300 ng·h/mL |
| CC(C)n1cc(C#N)c2cc(-n3cc(C(=O)O)cn3)ccc21 | human | oral | 25 mg | single dose, fasted, healthy volunteers | 5010 ng·h/mL |
| O=C(/C=C/c1cccc(S(=O)(=O)Nc2ccccc2)c1)NO | human | intravenous | 1900 mg/m² | patients | 72100 ng·h/mL |
| C[C@@]1(c2cc(NC(=O)c3ccc(C#N)cn3)ccc2F)C=CSC(N)=N1 | human | oral | 90 mg | single dose | 8800 ng·h/mL |
| COc1cc2c(Nc3ccc(Br)cc3F)ncnc2cc1OCC1CCN(C)CC1 | human | oral | 85 mg/m² | multiple doses, patients | 15500 ng·h/mL |
| COc1cc(N2CCC(N3CCN(C)CC3)CC2)ccc1Nc1ncnc(Nc2ccccc2S(=O)(=O)C(C)C)n1 | human | oral | 75 mg | multiple doses, patients | 3810 ng·h/mL |
| Oc1cc(O)c2c(c1)O[C@@H](c1ccc(O)c(O)c1)[C@@H](O)C2 | human | oral | 30 mg | single dose | 6.9 ng·h/mL |
| CCCCC1=NC2(CCCC2)C(=O)N1Cc1ccc(-c2ccccc2S(=O)(=O)Nc2noc(C)c2C)c(COCC)c1 | human | oral | 200 mg | single dose, fed, healthy volunteers, tablet | 50500 ng·h/mL |
| NS(=O)(=O)c1ccc(NC(=O)Nc2ccc(F)cc2)cc1 | human | oral | 1000 mg | multiple doses, once daily | 70700 ng·h/mL |
| CO[C@@H]1[C@H](OC(=O)N2CC(CCN3CCOCC3)C2)CC[C@]2(CO2)[C@H]1[C@@]1(C)O[C@@H]1CC=C(C)C | human | subcutaneous | 2.4 mg | single dose, healthy volunteers | 8.07 ng·h/mL |
| CNC(=O)c1ccccc1Sc1ccc2c(/C=C/c3ccccn3)n[nH]c2c1 | human | oral | 5 mg | single dose, fasted, healthy volunteers | 194 ng·h/mL |
| C=CC(=O)N1CCC(Oc2cc3c(Nc4ccc(Cl)c(Cl)c4F)ncnc3cc2OC)CC1 | human | oral | 16 mg | single dose, fed | 474 ng·h/mL |
| FC(F)(F)c1ccc(CNc2ccc(Cc3c[nH]c4ncc(Cl)cc34)cn2)cn1 | human | oral | 1200 mg | multiple doses, patients | 29500 ng·h/mL |
| CC(C)(O)c1ccccc1-c1ccc2[nH]c(/C=C/c3ccc(C(F)(F)F)cc3)nc2c1 | male human | oral | 5 mg | single dose, fasted | 350 ng·h/mL |
| COc1ccc([C@@H]2CN(C(=O)[C@@H](O)CO)C[C@@]2(C)[C@@H](C)O)cc1OC1CN(c2ccc(C)cn2)C1 | human | oral | 0.5 mg | single dose, healthy volunteers | 188 ng·h/mL |
| CO[C@H]1CC[C@H](N2C(=O)CNc3ncc(-c4ccc(C(C)(C)O)nc4)nc32)CC1 | human | oral | 15 mg | multiple doses, patients | 383 ng·h/mL |
| C[C@@H](Oc1ccc(S(C)(=O)=O)cc1C(=O)N1C[C@@H]2C[C@]2(c2cc(C(F)(F)F)on2)C1)C(F)(F)F | human | oral | 25 mg | fasted | 10.8 µM·h |
| COc1ccc(-n2nc(C(N)=O)c3c2C(=O)N(c2ccc(N4CCCCC4=O)cc2)CC3)cc1 | male human | oral | 2.5 mg | single dose | 430 ng·h/mL |
